Reference: article PMC9052103 (RSC Advances, 2020)
Read-outs that look alike come from different tables or passages of the source.

Experiments:
S. aureus ATCC 29213 [1] = assay: MIC, 96-well microtiter broth dilution; assay type: cell-based; conditions: Staphylococcus aureus
S. aureus ATCC 43300 = assay: MIC, 96-well microtiter broth dilution; assay type: cell-based; conditions: Staphylococcus aureus, ATCC43300|MRSA, read-out: MIC S. aureus ATCC 43300
S. aureus ATCC BAA-41 = assay: MIC, 96-well microtiter broth dilution; assay type: cell-based; conditions: Staphylococcus aureus, ATCCBAA41|MRSA, read-out: MIC S. aureus ATCC BAA-41
S. aureus ATCC BAA-1747 = assay: MIC, 96-well microtiter broth dilution; assay type: cell-based; conditions: Staphylococcus aureus, ATCCBAA1747|MRSA, read-out: MIC S. aureus ATCC BAA-1747
S. aureus ATCC BAA-1720 = assay: MIC, 96-well microtiter broth dilution; assay type: cell-based; conditions: Staphylococcus aureus, ATCCBAA1720|MRSA, read-out: MIC S. aureus ATCC BAA-1720
E. faecalis ATCC 29212 = assay: MIC, 96-well microtiter broth dilution; assay type: cell-based; conditions: Enterococcus faecalis, ATCC29212, read-out: MIC E. faecalis ATCC 29212
E. faecium ATCC 49624 = assay: MIC, 96-well microtiter broth dilution; assay type: cell-based; conditions: Enterococcus faecium, ATCC49624, read-out: MIC E. faecium ATCC 49624
E. faecium ATCC 700221 = assay: MIC, 96-well microtiter broth dilution; assay type: cell-based
[2] = test system: S. epidermidis ATCC 12228; assay: MIC, 96-well microtiter broth dilution; assay type: cell-based; conditions: Staphylococcus epidermidis, ATCC12228, read-out: MIC S. epidermidis ATCC 12228
E. coli ATCC 25922 = assay: MIC, 96-well microtiter broth dilution; assay type: cell-based; conditions: Escherichia coli, ATCC25922, read-out: MIC E. coli ATCC 25922
E. coli ATCC 8739 = assay: MIC, 96-well microtiter broth dilution; assay type: cell-based; conditions: Escherichia coli, ATCC8739, read-out: MIC E. coli ATCC 8739
[3] = test system: human bronchial epithelium cells (16HBE); assay: CCK-8 cytotoxicity assay; assay type: cell-based; conditions: 48 h, read-out: IC50 16HBE
In short: (§1)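 Cells seeded at 5000 per well and allowed to adhere overnight at 37 °C, then exposed to test compound for 48 h. CCK-8 reagent added for a further 3 h, with absorbance read at 450 nm. Triplicates.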

[4] = test system: human renal tubular epithelial cells (HK-2); assay: CCK-8 cytotoxicity assay; assay type: cell-based; conditions: Epithelial cell, 48 h, read-out: IC50 HK-2
In short: as §1

[5] = test system: mouse fibroblast cells (L929); assay: CCK-8 cytotoxicity assay; assay type: cell-based; conditions: L929, 48 h, read-out: IC50 L929
In short: as §1

SaFtsZ = SaFtsZ (Staphylococcus aureus, UniProt P0A031); assay: SaFtsZ binding affinity assay; parameters: species or system S. aureus
In short: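 Fluorescence titration at 25 °C in 50 mM Tris–HCl pH 7.4, 50 mM KCl, 2 mM magnesium acetate. Test compound at 3.51 or 3.68 μM titrated with SaFtsZ in 0.4 μM steps (0.4–6.4 μM), equilibrating 2 min per step. Excitation 493 nm, emission 500–700 nm, buffer-titration background subtracted. Kd obtained by nonlinear fit to an independent-site model.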

S. aureus FtsZ = biological target: T1, S. aureus FtsZ (Staphylococcus aureus, UniProt P0A031); assay: Light-scattering assay of FtsZ polymerization; assay type: biochemical
T1 sequence (P0A031 1-390): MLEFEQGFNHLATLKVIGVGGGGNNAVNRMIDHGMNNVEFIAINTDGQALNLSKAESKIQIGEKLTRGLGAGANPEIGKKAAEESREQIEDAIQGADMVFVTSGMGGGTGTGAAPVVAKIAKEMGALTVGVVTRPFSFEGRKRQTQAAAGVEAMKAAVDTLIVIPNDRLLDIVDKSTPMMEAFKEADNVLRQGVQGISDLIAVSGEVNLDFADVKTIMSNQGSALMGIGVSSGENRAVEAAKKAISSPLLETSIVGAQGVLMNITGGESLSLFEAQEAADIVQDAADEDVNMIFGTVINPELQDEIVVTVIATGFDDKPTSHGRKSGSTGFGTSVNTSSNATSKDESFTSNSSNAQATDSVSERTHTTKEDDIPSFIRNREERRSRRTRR
In short: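 S. aureus FtsZ (4 μM) in 50 mM MOPS pH 6.5, preincubated 10 min at 25 °C with 1% DMSO vehicle or test compound. Baseline set after adding 50 mM KCl and 10 mM MgCl2. After 10 min, 1 mM GTP added. 90° light scattering (excitation/emission 600 nm) followed for 25 min, with blank background subtracted. Rate and extent of polymerization calculated. Triplicates.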

S. aureus FtsZ (SaFtsZ) = S. aureus FtsZ (SaFtsZ) (Staphylococcus aureus, UniProt P0A031); assay: GTPase activity assay; assay type: biochemical
In short: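 Phosphate-release kit assay: S. aureus FtsZ (7.3 μM) in assay buffer with 1% DMSO vehicle or varied concentrations of test compound. Reaction started with 200 μM GTP and run 30 min at room temperature. Colour reagent added for another 30 min to stop the reaction, and inorganic phosphate read at 620 nm. Triplicates.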

B. subtilis 168 = assay: Bacterial morphology study; assay type: cell-based; conditions: 0.5 μg mL^−1 for 4 h; control group 5–10 μm
Z-ring in B. subtilis = assay: Visualization of Z-ring; assay type: cell-based; conditions: 0.5 × MIC, 4 h
In short: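 B. subtilis carrying IPTG-inducible GFP-FtsZ plasmid grown in LB with 30 μg mL−1 chloramphenicol at 37 °C with shaking; overnight culture diluted to 1% in LB with 40 μM IPTG plus test compound at 0.5 × MIC, 4 h at 37 °C. Cells fixed, resuspended in PBS, placed on 0.1% (w/v) poly-L-lysine-coated slides; imaged by confocal microscopy, 40× oil immersion.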

S. aureus ATCC 29213 [6] = assay: In vitro drug resistance development, serial passage; assay type: cell-based
In short: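 Serial passage against S. aureus ATCC 29213: culture from the 0.5 × MIC well of the prior MIC plate diluted to 5 × 10^5 CFU mL−1 and exposed to a range of test compound concentrations. MIC read after 24 h at 37 °C. Cycle repeated 35 times. Ciprofloxacin, vancomycin and rifampin passaged in parallel.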

MRSA strains = assay: MIC, summary over MRSA strains; assay type: cell-based, S. aureus; conditions: Staphylococcus aureus, read-out: MIC against MRSA
[7] = test system: E. faecium, S. epidermidis and E. coli; assay: MIC, summary over E. faecium, S. epidermidis and E. coli; assay type: cell-based; conditions: read-out: MIC against E. faecium, S. epidermidis and E. coli
[8] = test system: drug-resistant K. pneumoniae, A. baumannii, P. aeruginosa and E. cloacae

Cc1cc(/C=C2\Sc3ccccc3N2CCCN2CCC(C)CC2)c2ccccc2[n+]1C.[I-] [Compound 4a4, (Z)-1,2-Dimethyl-4-((3-(3-(4-methylpiperidin-1-yl)propyl)benzo[d]thiazol-2(3H)-ylidene)methyl)quinolin-1-ium iodide] was tested, and the MIC (S. aureus ATCC 29213 [1]; ATCC29213) was 1 µg/mL, the MIC (S. aureus ATCC 29213 [1]; ATCC29213, read-out: MIC S. aureus ATCC 29213) was 1 µg/mL and the MIC (S. aureus ATCC 29213 [1]; ATCC29213, read-out: S. aureus ATCC 29213 (MIC)) was 1 µg/mL. For the same molecule, the MIC (S. aureus ATCC 43300) was 2 µg/mL, the MIC (S. aureus ATCC BAA-41) was 1 µg/mL and the MIC (S. aureus ATCC BAA-1747) was 2 µg/mL. It also gave an MIC (S. aureus ATCC BAA-1720) of 2 µg/mL, an MIC (E. faecalis ATCC 29212) of 2 µg/mL and an MIC (E. faecium ATCC 49624) of 1 µg/mL. For the same molecule, the MIC (E. faecium ATCC 700221; Enterococcus faecium, ATCC700221) was 2 µg/mL, the MIC (E. faecium ATCC 700221; read-out: MIC against VRE) was 2 to 16 µg/mL and the MIC [2] was 0.5 µg/mL. For the same molecule, the MIC (E. coli ATCC 25922) was 0.5 µg/mL, the MIC (E. coli ATCC 8739) was 1 µg/mL and the IC50 [3] was 14.3 µg/mL. For the same molecule, the IC50 [4] was 26 µg/mL, the IC50 [5] was 12.6 µg/mL and the Kd (SaFtsZ) was 125 nM. The “Effect on FtsZ polymerization at a concentration gradient” value (S. aureus FtsZ; 0.125–0.5 μg mL^−1) was “enhance FtsZ polymerization in a dose-dependent manner”, the “Light scattering signal compared to control (FtsZ polymerization)” value (S. aureus FtsZ; same concentration, 0.125 μg mL^−1) was “significant increase in light scattering signal” and the “Effect on GTPase activity of SaFtsZ” value (S. aureus FtsZ (SaFtsZ)) was “did not show any effect”. The “Cell length of B. subtilis 168” value (B. subtilis 168) was greater than 10 μm, the “Effect on Z-ring formation (GFP-FtsZ localization)” value (Z-ring in B. subtilis) was “promoted the mislocalization of the FtsZ protein” and the “Increase of MIC after 35 passages” value (S. aureus ATCC 29213 [6]) was 16 fold. The MIC (MRSA strains) was 1 to 8 µg/mL, the MIC [7] was 0.5 to 2 µg/mL and the “Antibacterial activity against drug-resistant K. pneumoniae, A. baumannii, P. aeruginosa and E. cloacae” value [8] was “moderate antibacterial activity”.
